Screening results: PubChem BioAssay, several laboratories
ALR inh: human ALR oxidase inhibition via reduced H2O2 | P55789 | purified ALR, DTT oxidation, H2O2 HRP-luminol luminescence | inhibition, % (no concentration beside the values) | 290,000 compounds, 3.8% hits;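 active = mean replicate inhibition above about 79%, with every replicate also reaching it, limit read from the data; inconclusive = only one of the two criteria met; inactive = mean below limit and not every replicate reaching it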
Target sequence (P55789 whole entry, looked up): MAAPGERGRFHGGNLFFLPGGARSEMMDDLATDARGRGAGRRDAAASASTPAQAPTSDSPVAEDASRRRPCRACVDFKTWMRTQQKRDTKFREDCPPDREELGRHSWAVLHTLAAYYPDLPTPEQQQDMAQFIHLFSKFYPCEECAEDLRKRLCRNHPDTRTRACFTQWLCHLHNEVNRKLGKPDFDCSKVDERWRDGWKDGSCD
Rtt109 HAT inh: blocks Candida albicans Rtt109/Vps75 acetyltransferase activity; Q5AAJ8; purified Rtt109/Vps75, ThioGlo CoA-SH fluorescence, 4 h; inhibition, % at 34.9 µM; 330,000 compounds, 0.16% hits;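 active = inhibition of at least 50% in every replicate; inconclusive = best replicate reaches 50% inhibition but some replicates fall short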
HDAC3 inhib: human HDAC3 inhibition; O15379; recombinant HDAC3, fluorogenic peptide/trypsin coupled, fluorescence; inhibition, % at 8.3 µM; 320,000 compounds, 0.15% hits; in the data active = inhibition above about 26%, passing the limit was not always enough; inconclusive = no clear call, values can overlap the other calls
Target sequence (O15379 whole entry, looked up): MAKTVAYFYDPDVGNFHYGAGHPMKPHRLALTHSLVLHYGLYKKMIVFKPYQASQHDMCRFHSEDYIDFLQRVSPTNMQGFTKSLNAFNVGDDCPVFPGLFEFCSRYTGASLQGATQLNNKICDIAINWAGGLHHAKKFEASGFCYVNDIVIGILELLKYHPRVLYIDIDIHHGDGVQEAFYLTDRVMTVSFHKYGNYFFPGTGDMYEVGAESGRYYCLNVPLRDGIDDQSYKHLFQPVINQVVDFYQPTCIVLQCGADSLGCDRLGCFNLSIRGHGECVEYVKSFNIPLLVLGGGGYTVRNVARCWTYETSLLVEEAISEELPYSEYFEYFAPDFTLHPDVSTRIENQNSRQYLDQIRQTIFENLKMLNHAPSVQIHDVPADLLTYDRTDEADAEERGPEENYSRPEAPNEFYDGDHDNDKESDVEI
UCH37 DUB inh: blocks the human deubiquitinase UCH37. 330,000 compounds, 0.33% hits. inhibition, % (no concentration beside the values). purified proteasome/UCH37, Ub-AMC cleavage fluorescence;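 active = mean inhibition over replicate wells above about 20%, limit read from the data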;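 also: 0% = compound-free wells with enzyme and 100% = wells lacking proteasome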
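assay system = human UCH37 enzyme supplied as purified proteasome complex | amount = proteasome at 0.15 nM in the dispensed enzyme solution | schedule = 30 min compound-proteasome preincubation then 25 min substrate reaction, room temperature | measured by = fluorescence, ex 355 nm, em 460 nm | benchmarks = no-proteasome wells (full inhibition) and compound-free wells (no inhibition)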
M18AAP inhibitor: blocks P. falciparum M18 aspartyl aminopeptidase. recombinant PfM18AAP, H-Glu-NHMec fluorogenic cleavage. inhibition, % at 7.35 µM. 290,000 compounds, 1.2% hits. AID 1822;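 active = inhibition above the campaign mean inhibition over all tested compounds plus 3 SD, cut at about 28% in these data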;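 also: 0% = plate median of test compound wells and 100% = 2 mM ZnCl2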
FAS TE block: inhibitors of human fatty acid synthase thioesterase domain; recombinant FAS-TE, OMFH fluorogenic substrate, fluorescence endpoint; inhibition, % at 15 µM; 360,000 compounds, 0.67% hits;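 active = compounds whose normalised, plate-corrected inhibition of enzyme fluorescence in the single-dose primary screen is 50% or more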;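 also: 0% = DMSO with enzyme and 100% = substrate without enzyme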
FAS-TE inh conf: confirmation of human fatty acid synthase thioesterase inhibitors; shares compounds with FAS TE block; recombinant FAS-TE, OMFH fluorogenic substrate, fluorescence; inhibition, % at 15 µM; 2,300 compounds, 45% hits;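 active = compounds inhibiting the enzyme by at least 50% at 15 µM in any one of the replicates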;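 also: 0% = enzyme with DMSO only and 100% = wells lacking enzyme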
* hit, by the source's call; ? = inconclusive; . = no result given. This is a sample that favours compounds with a hit; in the whole collection about 4.6% have one here.

SMILES	ALR inh	Rtt109 HAT inh	HDAC3 inhib	UCH37 DUB inh	M18AAP inhibitor	FAS TE block	FAS-TE inh conf
COc1ccc(OC)c2sc(NC(=O)C3=COCCO3)nc12	-35.9	-10.6	4.3	-68.6	2.4	-8.6	.
O=C(Nc1ccccc1C(=O)Nc1nnc(C(F)(F)F)s1)c1ccccc1	-2.7	-15.4	-5.0	.	-4.6	53.2*	46.4*
CC(C)(C)NC(=O)c1cc(C(C)(C)C)c(O)c(C(C)(C)C)c1	-2.6	-2.0	-0.7	2.8	5.7	-8.7	.
C[C@]12C(=O)N(c3ccc(Cl)cc3)C(=O)N1[C@H]1c3ccccc3OC[C@@H]1[C@H]2c1ccccc1	-7.3	-7.6	1.1	0.4	-0.3	92.9*	12.1
COc1ccc(Cl)cc1NC(=O)NC(C)C	1.1	.	0.8	2.4	-2.5	1.1	.
CC(C)(C)c1cc(Br)c(O)c(N=Nc2ccc(S(=O)(=O)N3CCOCC3)cc2)c1	-2.7	3.8	0.1	11.2	-1.0	83.6*	49.1*
CC(C)NC(=O)c1c(O)c2cccc3c2n(c1=O)CCC3	5.1	1.1	0.5	-1.9	-2.9	11.1	.
CCN(C[C@H]1N[C@@](Cc2ccccc2)(C(=O)OC)[C@H]2C(=O)N(Cc3ccccc3)C(=O)[C@@H]12)C(=O)Nc1ccc(Cl)cc1	1.0	0.9	3.4	0.8	.	59.6*	35.6
Cc1c(OCC(=O)NC(Cc2ccc(Cl)cc2)C(=O)O)ccc2c(-c3ccccc3)cc(=O)oc12 (stereo unspecified)	3.5	0.5	-2.9	3.4	-0.9	54.6*	62.0*
COc1cccc(C=Nn2c(-c3ccco3)nc3ccccc3c2=O)c1OC	.	.	.	1.4	.	.	.
CCCCCCn1c(C)nc2c(c1=O)c1nc3ccccc3nc1n2N=Cc1ccco1	.	.	.	-27.4	.	.	.
C/C=C/C=N/NC(=O)CN(c1ccc(Br)cc1)S(=O)(=O)c1ccccc1	2.7	1.5	2.9	.	1.4	58.5*	72.3*
CCOc1cc(C=NNC(=O)C2CCCC2)ccc1O	.	.	.	-0.8	.	.	.
Cc1coc(NC(=O)CSc2nc(-c3ccncc3)cc(C(F)(F)F)c2C#N)n1	-3.4	-26.2	3.4	-30.6	5.8	55.3*	36.6*
O=C(CNC(=O)c1cccs1)NN=Cc1ccc(Cl)cc1	.	.	.	5.2	.	.	.
CCOc1ccc(NC(=O)COC(=O)c2cc([N+](=O)[O-])ccc2N2CCOCC2)cc1	-4.5	12.6	2.9	7.0	.	60.9*	39.3
Cc1nnc(NN=Cc2ccc(-c3ccccc3F)o2)n1N	.	.	.	4.2	.	.	.
O=C1c2cccc3c(N4CCOCC4)c([N+](=O)[O-])cc(c23)C(=O)N1c1cccc2ccccc12	-6.7	-1.9	0.9	5.5	1.2	76.8*	25.1
CCc1ccc([C@H]2[C@@H]3C(=O)C[C@@H]4C(=O)N(C5CCCCC5)C(=O)[C@@H]4[C@@H]3CN2S(=O)(=O)c2ccc(C)cc2)cc1	.	.	.	.	.	72.5*	19.1
O=C(NCCCN1CCN(c2cccc(Cl)c2)CC1)C1(S(=O)(=O)c2ccc(Cl)cc2)CC1	.	11.6	5.1	3.4	0.3	2.2	.
COc1ccc(-n2c(SCC(=O)Nc3ccc(Cl)cc3)nc(O)c(Cc3ccccc3)c2=O)cc1	55.8	-1.9	-3.3	1.2	-1.1	6.6	.
CN1/C(=C\C(=O)c2cccc([N+](=O)[O-])c2)Sc2ccccc21	-12.5	-0.5	-8.4	3.3	12.0	2.8	.
Cc1ccccc1-n1c(C)cc(C=NNc2ccc([N+](=O)[O-])cn2)c1C	.	.	.	-3.0	.	.	.
O=C(NN=Cc1ccccn1)c1cc(-c2ccc3ccccc3c2)n[nH]1	.	.	.	-0.8	.	.	.
O=C1Nc2ccccc2C1=NN1CCOCC1	.	.	.	5.3	.	.	.
SMILES	ALR inh	Rtt109 HAT inh	HDAC3 inhib	UCH37 DUB inh	M18AAP inhibitor	FAS TE block	FAS-TE inh conf
C=CCOc1c(OC)cc(/C=N/Nc2cccc(C(=O)O)c2)c(Br)c1Br	.	5.8	3.1	.	4.1	70.0*	83.8*
COc1ccc(C=NNC(=O)c2cccc(NC(=O)c3ccc(F)cc3)c2)c(C(=O)O)c1OC	.	.	.	1.7	.	.	.
COc1cc(C=NN2CCN(c3ccccc3OC)CC2)ccc1OC(C)=O	.	.	.	-1.2	.	.	.
O=C(CCNC(=O)c1ccc([N+](=O)[O-])cc1)NCCc1ccccc1	-13.8	3.3	-10.3	6.6	0.8	59.7*	46.5*
COc1ccccc1C=NNc1cc(C)nc(-n2nc(C)cc2C)n1	.	.	.	-41.8	.	.	.
COCCNC(=O)/C(C#N)=C1\N=C(NC(=O)c2cccs2)c2ccccc21	1.5	4.9	-0.3	-5.4	-4.7	-7.2	.
O=C(Cc1ccccc1)NNC(=O)Nc1ccc(Cl)c(Cl)c1	-2.8	-2.7	-3.3	-0.1	5.0	18.8	.
Cc1nnc(SC(C(=O)Nc2ccc(Cl)c([N+](=O)[O-])c2)c2ccccc2)[nH]c1=O (stereo unspecified)	17.2	4.2	1.8	2.1	-0.2	51.8*	53.1*
CC(C)(C)N(Cc1ccccc1)C(=O)COC(=O)c1cccc([N+](=O)[O-])c1	-6.5	1.9	6.3	-0.4	4.6	77.4*	41.5*
CCOc1ccc(CCNC(=O)CSCc2ccc(C)cc2)cc1OCC	-1.1	7.8	0.5	-1.4	0.5	-6.1	.
Cc1cccc(-n2cnc3c(sc4nc(N5CCOCC5)c5c(c43)CCCC5)c2=O)c1	-13.4	3.4	-7.1	-47.8	2.3	65.9*	5.9
O=C1c2ccc(-c3ccc(Cl)c(C(F)(F)F)c3)cc2S(=O)(=O)c2cccc(C(=O)N3CCN(c4ccc(Cl)cn4)CC3)c21	0.3	19.0	3.8	3.3	.	66.6*	2.4
Cc1ccc(NC(=O)/C(=C/C=C/c2ccccc2)NC(=O)c2ccccc2)cc1	-5.4	0.4	-9.0	2.9	-1.0	62.9*	22.0
CC(C)=CCCC1=CCC(C(C)=NNC(N)=O)CC1 (stereo unspecified)	.	.	.	11.3	.	.	.
COc1ccc(-c2cnnn2-c2ccc(NC(=O)c3ccc(S(=O)(=O)N4CCCCC4)cc3)cc2)cc1OC	-3.2	14.4	-2.4	-3.7	-2.5	87.5*	5.8
NC(=NOC(=O)c1ccc(Br)cc1)c1cccc([N+](=O)[O-])c1	.	.	.	-0.5	.	.	.
CCN1CCN(c2c(Cl)cccc2NC(=O)c2cccs2)CC1	-1.3	4.9	-5.7	3.3	-1.2	-2.0	.
COc1cc(/C=N/NC(=O)c2cncc(Br)c2)cc([N+](=O)[O-])c1O	7.3	15.9	9.7	.	2.4	57.5*	69.5*
C/C(=N\Nc1ncc(Cl)cc1Cl)c1ccc(OC(F)F)cc1	5.6	1.9	0.1	.	9.5	51.9*	58.8*
